Data as given in ChEMBL document CHEMBL6083207, “Design, synthesis and biological evaluation of a novel PSMA-PI3K small molecule drug conjugate” (RSC Med Chem, 2024).

Key:
[1] = Toxicity in Balb/c athymic nude mouse xenografted with human 22Rv1 cells assessed as body weight change at 10 to 20 mg/kg, ip qd measured for 22 days; type: organism-based; conditions: in vivo, 528 h, dose 10-20 mg/kg, time 22 day
Procedure, shortened: (§1)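 Male Balb/c athymic nude mice, 8–10 weeks old. Tumour cells taken from 22Rv1 donor tumours (grown to 1000 mm3) and implanted at 2 × 10^6 per mouse, subcutaneously in the right flank. Randomized at about 100 mm3. Compound given ip once daily in saline with 1% PEG400; vehicle group received the same. Tumour volume (1/2 × L × W2) and body weight measured twice weekly.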

CWR22R [2] = assay: Antitumor activity against human 22Rv1 cells xenografted in Balb/c athymic nude mouse at 20 mg/kg, ip qd measured for 22 days relative to control; type: functional; conditions: 22Rv1, 528 h, time 22 day, read-out: TGI; procedure, shortened: as §1
[3] = Selectivity ratio of IC50 for PSMA-negative human PC-3 cells to IC50 for PSMA-positive human LNCaP cells; type: functional
Procedure, shortened: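 Ratio of PC3 IC50 to LNCaP IC50, both from 72 h CellTiter-Glo viability assays.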

[4] = target: Phosphatidylinositol 4,5-bisphosphate 3-kinase catalytic subunit alpha isoform (Homo sapiens, UniProt P42336); assay: Inhibition of PI3Kalpha (unknown origin)
22Rv1 [5] = assay: Inhibition of PI3K in human 22Rv1 cells assessed as reduction in phosphorylation of AKT at S473 incubated for 3 hrs by Western blot analysis; type: cell-based; conditions: dose <= 10.0 µM
Procedure, shortened: (§2)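 22Rv1 cells treated at the stated concentrations for 3 h and lysed in RIPA buffer with protease and phosphatase inhibitors. 25 μg protein separated by SDS-PAGE and blotted to PVDF. Probed overnight at 4 °C for phospho- and total mTOR, AKT (Ser473) and S6RP, with β-actin as loading control. Detected by ECL chemiluminescence.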

22Rv1 [6] = assay: Inhibition of PI3K in human 22Rv1 cells assessed as reduction in phosphorylation of S6RP incubated for 3 hrs by Western blot analysis; type: cell-based; conditions: dose <= 10.0 µM; procedure, shortened: as §2
22Rv1 [7] = assay: Inhibition of PI3K in human 22Rv1 cells assessed as reduction in phosphorylation of mTOR incubated for 3 hrs by Western blot analysis; type: cell-based; conditions: dose <= 10.0 µM; procedure, shortened: as §2
CWR22R [8] = assay: Antiproliferative activity against PSMA-positive human 22Rv1 cells incubated for 72 hrs by Cell Titer Glo assay; type: functional, cell-based; conditions: 22Rv1, 72 h
Procedure, shortened: (§3)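 Cells grown in RPMI 1640 with 10% FBS, seeded at 3 × 10^3 per well and left overnight, then exposed to a range of compound concentrations for 72 h. Viability read by CellTiter-Glo luminescence after 2 min shaking and 10 min at room temperature. IC50 calculated from the curves; mean of n = 3.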

CWR22R [9] = assay: Antitumor activity against human 22Rv1 cells xenografted in Balb/c athymic nude mouse administered intraperitoneally once daily measured for 22 days; conditions: dose 10-20 mg/kg, route ip, time 22.0 day; procedure, shortened: as §1
PC-3 = assay: Antiproliferative activity against PSMA-negative human PC-3 cells incubated for 72 hrs by Cell Titer Glo assay; type: functional, cell-based; conditions: PC-3, 72 h; procedure, shortened: as §3
LNCaP = assay: Antiproliferative activity against PSMA-positive human LNCaP cells incubated for 72 hrs by Cell Titer Glo assay; type: functional, cell-based; procedure, shortened: as §3
[10] = Toxicity in Balb/c athymic nude mouse xenografted with human 22Rv1 cells assessed as drug tolerance at 10 to 20 mg/kg, ip qd measured for 22 days; type: organism-based; conditions: in vivo, 528 h, dose 10-20 mg/kg, time 22 day; procedure, shortened: as §1
[11] = Selectivity ratio of IC50 for PSMA-negative human PC3 cells to IC50 for PSMA-positive human 22Rv1 cells
CWR22R [12] = assay: Induction of cell cycle arrest in human 22Rv1 cells assessed as accumulation at G0/G1 phase incubated for 24 hrs by flow cytometry; type: functional, cell-based; conditions: dose <= 10.0 µM
Procedure, shortened: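 1 × 10^5 22Rv1 cells treated at several concentrations for 24 h, then fixed in ice-cold 70% ethanol. Stained with PI/RNase and analysed by flow cytometry with 488 nm excitation to give the percentage of cells in each cycle phase.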

Sequence of Phosphatidylinositol 4,5-bisphosphate 3-kinase catalytic subunit alpha isoform (P42336 whole entry, canonical isoform): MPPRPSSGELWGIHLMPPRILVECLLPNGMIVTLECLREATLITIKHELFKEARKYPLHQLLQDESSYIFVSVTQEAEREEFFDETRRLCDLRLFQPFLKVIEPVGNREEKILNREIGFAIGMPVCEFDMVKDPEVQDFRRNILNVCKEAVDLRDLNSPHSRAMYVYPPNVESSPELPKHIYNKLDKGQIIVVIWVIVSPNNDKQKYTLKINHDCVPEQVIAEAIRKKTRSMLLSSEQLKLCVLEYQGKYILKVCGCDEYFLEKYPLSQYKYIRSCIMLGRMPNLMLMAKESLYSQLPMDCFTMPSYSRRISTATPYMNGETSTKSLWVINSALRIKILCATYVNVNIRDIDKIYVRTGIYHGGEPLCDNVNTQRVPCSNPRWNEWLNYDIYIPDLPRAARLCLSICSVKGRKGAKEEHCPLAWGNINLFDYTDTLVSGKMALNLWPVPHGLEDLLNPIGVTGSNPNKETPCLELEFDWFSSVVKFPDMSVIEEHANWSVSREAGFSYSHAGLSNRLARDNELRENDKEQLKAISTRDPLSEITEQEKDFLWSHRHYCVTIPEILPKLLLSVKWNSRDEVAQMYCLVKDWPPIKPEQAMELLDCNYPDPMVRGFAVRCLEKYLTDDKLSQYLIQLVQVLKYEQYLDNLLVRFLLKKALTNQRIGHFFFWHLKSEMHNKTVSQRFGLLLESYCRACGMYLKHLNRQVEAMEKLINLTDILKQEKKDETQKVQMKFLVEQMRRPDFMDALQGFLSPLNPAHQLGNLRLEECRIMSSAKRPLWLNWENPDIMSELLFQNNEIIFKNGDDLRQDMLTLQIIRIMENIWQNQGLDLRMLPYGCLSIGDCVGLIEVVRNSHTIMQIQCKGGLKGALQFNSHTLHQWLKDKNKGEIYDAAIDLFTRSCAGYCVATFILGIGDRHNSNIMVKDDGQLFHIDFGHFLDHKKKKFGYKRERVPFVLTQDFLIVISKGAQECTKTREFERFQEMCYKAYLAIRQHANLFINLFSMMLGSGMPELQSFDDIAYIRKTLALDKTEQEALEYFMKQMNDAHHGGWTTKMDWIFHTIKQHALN

IC50 [4]	IC50 (PC-3)	IC50 (LNCaP)	Structure (SMILES)	Activity [1]	inhibition in vivo at 20 mg/kg (CWR22R [2])	Ratio IC50 [3]	inhibition (22Rv1 [5])	inhibition (22Rv1 [6])	inhibition (22Rv1 [7])	IC50 (CWR22R [8])	Activity (CWR22R [9])	Activity [10]	Ratio IC50 [11]	Activity (CWR22R [12])
0.0004 µM	57.8 µM	1.08 µM	COc1ncc(-c2cc(OCCCC(=O)NC[C@H]3CC[C@@H](C(=O)N[C@@H](Cc4ccc5ccccc5c4)C(=O)NCCCC[C@H](NC(=O)N[C@@H](CCC(=O)O)C(=O)O)C(=O)O)CC3)c3ncnc(C)c3c2)cc1NS(=O)(=O)c1ccc(F)cc1F	Non-toxic	53%	54	Dose-dependent-effect	Dose-dependent-effect	Dose-dependent-effect	9.68 µM	Dose-dependent-effect	Non-toxic	6	Dose-dependent-effect
		> 100 µM	NCCCC[C@H](NC(=O)N[C@@H](CCC(=O)O)C(=O)O)C(=O)O											
